# Compound activity as filed in PubChem.
# Sampled rows, rich in hits. Any-hit rate of the full collection: about 2.4%.
# aDG glyco act: alpha-DG glycosylation activation; Pro5-aDG cells, alpha-DG glycosylation AlphaScreen (IIH6); 0% Pro5, 100% B10-LARGE cell signal; 360,000 compounds, 0.22% hits; activation, % at 10 µM;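 active = activation of at least 8% versus controls, or a plate z-score of at least 8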;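 note: Pro5 are CHO cells carrying HIG-tagged alpha-DG that lacks glycosylation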
# Jurkat NFkB inh: lowers PMA/ionomycin-induced NF-kB signal in Jurkat cells; AID 435003; inhibition, % at 4 µM; 330,000 compounds, 0.53% hits; PMA/ionomycin-induced NF-kB luciferase reporter, luminescence; in the data active = inhibition above about 50%
# 697 NFkB inh: lowers PMA/ionomycin-induced NF-kB signal in 697 B cells | inhibition, % at 4 µM | 330,000 compounds, 0.33% hits | AID 435022 | 697 B-cell NF-kB luciferase reporter, 16 h; in the data active = inhibition above about 35%
# MPTP inh: inhibitors of mitochondrial permeability transition pore. isolated mouse mitochondria, Ca2+ swelling absorbance, 30 min. inhibition, % at 10 µM. 360,000 compounds, 1.4% hits;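 active = inhibition of 50% or more, scaled per plate between neutral and stimulator controls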;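 note: 0% = DMSO wells given calcium and 100% = 1 mM EGTA wells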
# NR2E3 ag-1: activates human photoreceptor nuclear receptor NR2E3; Q9Y5X4; GST-NR2E3/biotin-RetCOR TR-FRET, 1536-well; inhibition of corepressor binding, % at 4.78 µM; 320,000 compounds, 0.12% hits; AID 2300;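 active = percent inhibition above the cutoff of mean plus 3 SD of all tested compounds, set per screening campaign, cut at about 20% in these data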;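 note: 0% = DMSO wells and 100% = biotin wells as full block of FRET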
# Target sequence (Q9Y5X4 whole entry, looked up): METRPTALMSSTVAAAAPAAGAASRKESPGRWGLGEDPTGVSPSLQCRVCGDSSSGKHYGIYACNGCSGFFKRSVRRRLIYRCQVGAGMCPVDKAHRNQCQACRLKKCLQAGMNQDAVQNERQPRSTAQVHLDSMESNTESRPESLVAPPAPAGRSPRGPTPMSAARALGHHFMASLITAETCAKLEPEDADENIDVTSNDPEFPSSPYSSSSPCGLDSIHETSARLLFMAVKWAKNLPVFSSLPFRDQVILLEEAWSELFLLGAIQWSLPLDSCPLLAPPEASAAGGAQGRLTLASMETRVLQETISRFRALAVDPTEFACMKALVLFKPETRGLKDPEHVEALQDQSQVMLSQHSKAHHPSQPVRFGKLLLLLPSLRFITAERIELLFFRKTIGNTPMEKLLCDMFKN
#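 Material: NR2E3–RetCOR corepressor complex / Amount: 1.35 nM GST-NR2E3 / Medium: Tris pH 7.5 / Compound: single nominal compound dose of 4.8 µM / Incubation: 5 h at 4 °C / Technique: TR-FRET, Eu(K)-anti-GST donor, streptavidin-D2 acceptor, ex 340, em 617/671 nm / Read-out basis: percent loss of FRET ratio relative to control wells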
# NR2E3 ag-2: agonists of human NR2E3 nuclear receptor; Q9Y5X4; CHO-S Gal4-NCOR/VP16-NR2E3 two-hybrid, luciferase; inhibition of corepressor binding, % at 3.98 µM; 360,000 compounds, 0.35% hits;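 active = inhibition above the mean of all tested compounds plus 3 SD, cut at about 70% in these data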;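 note: 0% = DMSO with NR2E3 transfected cells and 100% = cells lacking NR2E3 construct; higher means lower luciferase signal from less NR2E3 corepressor binding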
# NR2E3 ag conf: NR2E3 agonism confirmed in two-hybrid assay | 2,300 compounds, 51% hits | inhibition, % at 3.98 µM | shares compounds with NR2E3 ag-2 | CHO-S mammalian two-hybrid NR2E3-NCOR, luciferase luminescence;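 active = average inhibition above a cutoff equal to the mean inhibition of all tested compounds plus one SD, cut at about 70% in these data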;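 note: 0% = DMSO in NR2E3 cells and 100% = DMSO in cells lacking NR2E3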
# VP16 counter: counter-screen for NR2E3 agonists: GAL4-VP16 reporter inhibitors. shares compounds with NR2E3 ag-2. CHO-S GAL4-VP16 luciferase reporter, luminescence. inhibition, % at 3.98 µM. 2,300 compounds, 29% hits;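 active = mean inhibition above a cutoff equal to the average over all tested compounds plus one standard deviation, cut at about 70% in these data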;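 note: luciferase from a UAS reporter driven by GAL4-VP16 transactivation; 0% = DMSO with VP16-transfected cells and 100% = DMSO with cells lacking VP16; higher means less reporter light so more repression of VP16 activity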
# MPTP counter: membrane potential counter-screen of mitochondrial pore inhibitors; shares compounds with MPTP inh; isolated mitochondria, Rhodamine 123 fluorescence; inhibition, % at 10 µM; 5,000 compounds, 78% hits; AID 624504; in the data active = inhibition above about 22%;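 note: 0% = DMSO vehicle and 100% = positive control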
# * marks the source's active call; other numbers are inactive results; . = not tested or not shown.
SMILES,aDG glyco act,Jurkat NFkB inh,697 NFkB inh,MPTP inh,NR2E3 ag-1,NR2E3 ag-2,NR2E3 ag conf,VP16 counter,others
CC12CCC(C(=O)N(CSC(=S)N/N=C\c3ccccc3O)C1=O)C2(C)C (stereo unspecified),-0.2,2.8,-19.2,2.1,4.4,90.7*,-8.1,-37.9,
CC(C)Nc1ccccc1,0.1,-13.0,10.4,-0.4,2.1,-13.2,.,.,
CC1CCc2nc(NC(=O)C3CC3)sc2C1 (stereo unspecified),-0.2,-60.9,-52.5,-3.9,1.5,-90.9,.,.,
CCOC(=O)C1=C(c2ccccc2)O/C(=C(\C(=O)OC)C(F)(F)F)S1,-0.2,3.6,9.8,-1.6,-0.9,-25.8,.,.,
Cc1csc2c(N3CCN(C(=S)Nc4ccc(F)cc4F)CC3)ncnc12,0.1,10.4,-9.1,91.7*,3.0,90.2*,97.1*,87.7*,MPTP counter=91.0*
O=C(Nc1ccccc1N1CCOCC1)[C@@H]1O[C@H](CO)[C@H](O)[C@H](O)[C@H]1O,-0.1,.,.,-0.8,.,-8.1,.,.,
N#Cc1c(-c2cccs2)cc(-c2ccccn2)nc1N,0.2,7.3,14.3,-0.6,1.8,62.2,27.3,-14.7,
CN(CC(=O)Nc1ccccc1Cl)C(=O)c1cccc(S(=O)(=O)N2CCN(c3ccc(F)cc3)CC2)c1,2.3,12.1,-29.1,4.9,-1.7,93.8*,73.4*,50.5,
CCCOc1ccc(S(=O)(=O)NCc2ccc(OC)cc2)cc1,5.4,-2.3,1.3,4.8,0.6,50.3,63.4,49.1,
FC(F)(F)c1cnc(NNC(=S)Nc2ccccc2Cl)c(Cl)c1,0.4,-3.0,-28.3,54.6*,6.4,52.5,65.6,65.9,MPTP counter=89.1*
Cc1cccc(NC(=O)c2ccc3c(Cl)c4c(nc3c2)CCCC4)n1,0.5,-125.6,-210.3,0.4,2.5,-11.5,.,.,
COc1ccc(/C=N/Nc2cc(C)nc(-n3nc(C)cc3C)n2)cc1,0.4,-3.5,4.9,11.8,1.3,93.6*,29.2,17.6,
N=C1SC(c2ccccc2)C(=O)N1c1ncc(Cc2ccccc2)s1 (stereo unspecified),-0.1,-8.0,-1.2,7.5,0.4,70.7*,-64.3,-15.2,
CC(C)[C@H](NC(=O)OCc1ccccc1)C(=O)OCC(=O)N1CCCCC1,0.3,.,.,0.3,.,-83.4,.,.,
COc1ccc(CCN(C)C(=O)c2cccc(S(=O)(=O)N3CCN(c4ccc(F)cc4)CC3)c2)cc1OC,1.5,.,.,5.3,.,61.0,61.0,47.0,
Cc1cccc(-n2cc(-c3ccccc3)c3c(N4CCOCC4)ncnc32)c1,0.3,45.2,25.8,0.9,-5.0,-0.9,.,.,
O=C(CSc1nnnn1-c1ccc(O)cc1)Nc1ccc(N2CCOCC2)c(Cl)c1,-0.6,-7.9,-6.3,0.0,2.7,97.5*,98.0*,31.5,
Cc1ccc(NC(=O)NC2CC(=O)N(c3ccc4c(c3)OCCO4)C2)cc1C (stereo unspecified),-0.4,7.8,5.5,-0.6,-3.0,54.5,32.4,6.3,
Cc1ccc(-c2nc(CSCC(=O)N3CCOCC3)c(C)o2)cc1,0.2,-5.5,-10.2,2.1,-2.9,-23.8,.,.,
COc1ccc(N=C(NN)c2ccc3ccccc3n2)cc1,-0.1,-32.4,-126.1,1.4,0.4,69.3,-80.8,-95.2,
O=c1cc(C(F)(F)F)nc(SCc2cccc3ccccc23)[nH]1,0.1,8.3,0.8,78.1*,-0.8,100.2*,98.4*,83.8*,MPTP counter=85.0*
COc1cc(/C=N/Nc2nc(Nc3ccccc3)nc(N3CCCCC3)n2)ccc1OCC(=O)O,-0.3,-9.2,-18.9,5.7,3.5,-7.5,.,.,
